# The M2OR odorant receptor database
# Assays:
# Details in all cases: stereoisomer not certain
# OR51D1 (Homo sapiens) = target: T1, OR51D1 (Homo sapiens) (UniProt Q8NGF3)
# T1 sequence (whole entry): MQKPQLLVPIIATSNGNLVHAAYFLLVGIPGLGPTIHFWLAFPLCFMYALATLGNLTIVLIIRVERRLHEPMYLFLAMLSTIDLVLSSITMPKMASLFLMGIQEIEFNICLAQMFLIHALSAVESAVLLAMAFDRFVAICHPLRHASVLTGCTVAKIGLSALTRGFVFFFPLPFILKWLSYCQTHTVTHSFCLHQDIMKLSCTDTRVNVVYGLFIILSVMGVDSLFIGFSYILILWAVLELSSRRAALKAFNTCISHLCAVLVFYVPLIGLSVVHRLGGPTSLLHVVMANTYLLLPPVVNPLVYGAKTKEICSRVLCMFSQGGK
# How it was run: (§1)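 Assay methods differ from source to source, frequently being transient luciferase assays in mammalian cell lines. For each receptor–molecule pair, the label responsive (active) applies when the original authors judged the measured signal statistically different from baseline, and non-responsive (inactive) applies otherwise.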
# OR51E1 (Homo sapiens) [1] = target: T2, OR51E1 (Homo sapiens) (UniProt Q8TCB6)
# T2 sequence (whole entry): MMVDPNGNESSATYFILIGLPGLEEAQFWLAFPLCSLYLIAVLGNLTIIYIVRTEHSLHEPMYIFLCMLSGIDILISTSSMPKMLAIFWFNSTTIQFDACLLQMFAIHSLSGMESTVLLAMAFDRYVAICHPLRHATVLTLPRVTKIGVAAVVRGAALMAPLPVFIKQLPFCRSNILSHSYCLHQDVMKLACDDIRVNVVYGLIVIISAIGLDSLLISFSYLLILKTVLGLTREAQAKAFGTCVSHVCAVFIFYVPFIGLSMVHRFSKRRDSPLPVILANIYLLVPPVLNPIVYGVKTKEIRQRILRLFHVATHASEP
# How it was run: as §1
# OR51E2 (Homo sapiens) = target: T3, OR51E2 (Homo sapiens) (UniProt Q9H255)
# T3 sequence (whole entry): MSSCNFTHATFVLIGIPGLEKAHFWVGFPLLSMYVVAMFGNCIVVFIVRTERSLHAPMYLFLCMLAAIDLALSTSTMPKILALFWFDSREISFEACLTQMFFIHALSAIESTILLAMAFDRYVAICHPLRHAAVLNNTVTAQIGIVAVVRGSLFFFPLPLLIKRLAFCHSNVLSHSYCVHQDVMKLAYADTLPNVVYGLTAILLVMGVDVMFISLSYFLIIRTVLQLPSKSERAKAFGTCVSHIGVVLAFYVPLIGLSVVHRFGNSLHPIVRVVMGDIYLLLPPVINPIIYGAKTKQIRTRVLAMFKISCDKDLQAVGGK
# How it was run: as §1
# OR51F2 (Homo sapiens) = target: T4, OR51F2 (Homo sapiens) (UniProt Q8NH61)
# T4 sequence (whole entry): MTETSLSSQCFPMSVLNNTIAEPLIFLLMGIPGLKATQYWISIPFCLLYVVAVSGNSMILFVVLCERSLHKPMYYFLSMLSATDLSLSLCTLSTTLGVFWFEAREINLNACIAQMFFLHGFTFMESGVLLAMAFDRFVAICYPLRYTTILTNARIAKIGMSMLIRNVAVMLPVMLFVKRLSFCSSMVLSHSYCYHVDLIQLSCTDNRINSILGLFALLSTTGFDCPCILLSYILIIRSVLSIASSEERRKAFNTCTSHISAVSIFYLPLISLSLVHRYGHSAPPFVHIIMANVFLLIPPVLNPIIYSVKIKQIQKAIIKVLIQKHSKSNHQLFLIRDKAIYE
# How it was run: as §1
# OR51G1 (Homo sapiens) = target: T5, OR51G1 (Homo sapiens) (UniProt Q8NGK1)
# T5 sequence (whole entry): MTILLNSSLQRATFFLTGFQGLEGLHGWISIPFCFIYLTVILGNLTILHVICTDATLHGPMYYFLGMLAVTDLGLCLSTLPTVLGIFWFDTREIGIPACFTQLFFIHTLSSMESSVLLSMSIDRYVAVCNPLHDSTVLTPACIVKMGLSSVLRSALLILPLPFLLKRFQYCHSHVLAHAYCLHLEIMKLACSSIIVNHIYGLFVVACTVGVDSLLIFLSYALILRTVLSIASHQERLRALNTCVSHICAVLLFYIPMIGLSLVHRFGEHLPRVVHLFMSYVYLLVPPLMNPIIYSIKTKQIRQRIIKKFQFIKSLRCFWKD
# How it was run: as §1
# OR51G2 (Homo sapiens) = target: T6, OR51G2 (Homo sapiens) (UniProt Q8NGK0)
# T6 sequence (whole entry): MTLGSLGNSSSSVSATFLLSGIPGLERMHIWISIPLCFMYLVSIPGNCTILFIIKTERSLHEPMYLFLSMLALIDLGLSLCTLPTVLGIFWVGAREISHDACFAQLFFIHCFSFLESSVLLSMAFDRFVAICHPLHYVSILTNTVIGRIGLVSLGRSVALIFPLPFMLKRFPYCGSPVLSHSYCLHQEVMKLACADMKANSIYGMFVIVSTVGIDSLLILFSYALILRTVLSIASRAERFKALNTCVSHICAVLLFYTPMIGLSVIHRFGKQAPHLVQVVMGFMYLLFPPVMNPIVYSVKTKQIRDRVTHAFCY
# How it was run: as §1
# OR51I1 (Homo sapiens) = target: T7, OR51I1 (Homo sapiens) (UniProt Q9H343)
# T7 sequence (whole entry): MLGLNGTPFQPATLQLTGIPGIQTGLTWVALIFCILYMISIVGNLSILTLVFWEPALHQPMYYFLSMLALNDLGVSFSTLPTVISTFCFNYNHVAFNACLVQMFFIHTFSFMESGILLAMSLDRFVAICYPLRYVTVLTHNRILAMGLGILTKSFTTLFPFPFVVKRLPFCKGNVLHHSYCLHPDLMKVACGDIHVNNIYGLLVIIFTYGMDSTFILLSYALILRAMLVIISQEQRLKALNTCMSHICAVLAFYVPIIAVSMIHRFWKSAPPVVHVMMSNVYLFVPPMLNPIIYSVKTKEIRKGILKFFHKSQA
# How it was run: as §1
# OR51F1 (Homo sapiens) = target: T8, OR51F1 (Homo sapiens) (UniProt A6NGY5)
# T8 sequence (whole entry): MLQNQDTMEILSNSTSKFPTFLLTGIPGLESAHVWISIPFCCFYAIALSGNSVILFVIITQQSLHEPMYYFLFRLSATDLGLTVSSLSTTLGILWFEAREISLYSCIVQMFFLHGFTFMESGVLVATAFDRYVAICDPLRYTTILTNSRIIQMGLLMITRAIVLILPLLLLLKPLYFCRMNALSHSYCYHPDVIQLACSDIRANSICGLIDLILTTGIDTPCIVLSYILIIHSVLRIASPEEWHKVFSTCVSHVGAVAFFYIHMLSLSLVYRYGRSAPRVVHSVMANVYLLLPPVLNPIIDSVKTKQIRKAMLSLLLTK
# How it was run: as §1
# OR51H1 (Homo sapiens) = OR51H1 (Homo sapiens) (UniProt Q8NH63)
# Chain of OR51H1 (Homo sapiens) (Q8NH63 whole entry): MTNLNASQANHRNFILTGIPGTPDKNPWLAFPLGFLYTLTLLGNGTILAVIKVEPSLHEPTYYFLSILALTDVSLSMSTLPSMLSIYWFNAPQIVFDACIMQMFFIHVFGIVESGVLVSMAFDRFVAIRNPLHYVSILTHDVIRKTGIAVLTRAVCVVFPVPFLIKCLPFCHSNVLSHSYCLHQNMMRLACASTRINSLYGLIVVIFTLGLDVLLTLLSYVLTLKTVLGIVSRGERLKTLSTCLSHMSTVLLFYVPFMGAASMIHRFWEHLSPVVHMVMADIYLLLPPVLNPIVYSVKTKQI
# How it was run: as §1
# OR51E1 (Homo sapiens) [2] = target: T9, OR51E1 (Homo sapiens) (UniProt Q8TCB6); remark: listed apart in the source
# T9 sequence (whole entry): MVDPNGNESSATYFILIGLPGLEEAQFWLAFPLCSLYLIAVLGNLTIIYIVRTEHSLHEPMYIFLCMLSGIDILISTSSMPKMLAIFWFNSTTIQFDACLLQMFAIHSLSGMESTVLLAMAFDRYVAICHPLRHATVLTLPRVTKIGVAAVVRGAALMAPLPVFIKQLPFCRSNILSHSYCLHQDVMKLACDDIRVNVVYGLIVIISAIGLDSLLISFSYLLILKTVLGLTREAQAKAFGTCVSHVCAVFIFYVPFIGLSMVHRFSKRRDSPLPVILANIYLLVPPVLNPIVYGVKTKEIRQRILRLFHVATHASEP
# How it was run: as §1
structure (smiles),measurement,setting,value
CCC1OC(C)=C(O)C1=O (centres undefined),odorant receptor agonist call,OR51D1 (Homo sapiens),inactive
same,odorant receptor agonist call,OR51E1 (Homo sapiens) [1],inactive
same,odorant receptor agonist call,OR51E2 (Homo sapiens),inactive
same,odorant receptor agonist call,OR51F2 (Homo sapiens),inactive
same,odorant receptor agonist call,OR51G1 (Homo sapiens),inactive
same,odorant receptor agonist call,OR51G2 (Homo sapiens),inactive
same,odorant receptor agonist call,OR51I1 (Homo sapiens),inactive
CC(=O)c1c(C)c([N+](=O)[O-])c(C(C)(C)C)c([N+](=O)[O-])c1C,odorant receptor agonist call,OR51D1 (Homo sapiens),inactive
same,odorant receptor agonist call,OR51E2 (Homo sapiens),inactive
same,odorant receptor agonist call,OR51F1 (Homo sapiens),inactive
same,odorant receptor agonist call,OR51F2 (Homo sapiens),inactive
same,odorant receptor agonist call,OR51G1 (Homo sapiens),inactive
same,odorant receptor agonist call,OR51G2 (Homo sapiens),inactive
same,odorant receptor agonist call,OR51H1 (Homo sapiens),inactive
same,odorant receptor agonist call,OR51I1 (Homo sapiens),inactive
CCCCCCCC(C)=O,odorant receptor agonist call,OR51E1 (Homo sapiens) [2],inactive
same,odorant receptor agonist call,OR51E2 (Homo sapiens),inactive
CCCCCO,odorant receptor agonist call,OR51E1 (Homo sapiens) [2],inactive
same,odorant receptor agonist call,OR51E2 (Homo sapiens),inactive
CC1=C(O)C(=O)C(C)O1 (centres undefined),odorant receptor agonist call,OR51D1 (Homo sapiens),inactive
same,odorant receptor agonist call,OR51E1 (Homo sapiens) [1],inactive
same,odorant receptor agonist call,OR51E2 (Homo sapiens),inactive
same,odorant receptor agonist call,OR51F2 (Homo sapiens),inactive
same,odorant receptor agonist call,OR51G1 (Homo sapiens),inactive
same,odorant receptor agonist call,OR51G2 (Homo sapiens),inactive
same,odorant receptor agonist call,OR51I1 (Homo sapiens),inactive
CCCCCC1CCCC(=O)O1 (centres undefined),odorant receptor agonist call,OR51D1 (Homo sapiens),inactive
same,odorant receptor agonist call,OR51E1 (Homo sapiens) [2],inactive
same,odorant receptor agonist call,OR51E2 (Homo sapiens),inactive
same,odorant receptor agonist call,OR51F1 (Homo sapiens),inactive
same,odorant receptor agonist call,OR51F2 (Homo sapiens),inactive
same,odorant receptor agonist call,OR51G1 (Homo sapiens),inactive
same,odorant receptor agonist call,OR51G2 (Homo sapiens),inactive
same,odorant receptor agonist call,OR51I1 (Homo sapiens),inactive
CCCCCCC(=O)[O-].[H+],odorant receptor agonist call,OR51E1 (Homo sapiens) [2],inactive
same,odorant receptor agonist call,OR51E2 (Homo sapiens),inactive
CCC1OC(=O)C(O)=C1C (centres undefined),odorant receptor agonist call,OR51D1 (Homo sapiens),inactive
same,odorant receptor agonist call,OR51E1 (Homo sapiens) [1],inactive
same,odorant receptor agonist call,OR51E2 (Homo sapiens),inactive
same,odorant receptor agonist call,OR51F2 (Homo sapiens),inactive
same,odorant receptor agonist call,OR51G1 (Homo sapiens),inactive
same,odorant receptor agonist call,OR51G2 (Homo sapiens),inactive
same,odorant receptor agonist call,OR51I1 (Homo sapiens),inactive
CCCCC(S)C(C)CO (centres undefined),odorant receptor agonist call,OR51D1 (Homo sapiens),inactive
same,odorant receptor agonist call,OR51E1 (Homo sapiens) [2],inactive
same,odorant receptor agonist call,OR51E2 (Homo sapiens),inactive
same,odorant receptor agonist call,OR51F1 (Homo sapiens),inactive
same,odorant receptor agonist call,OR51F2 (Homo sapiens),inactive
same,odorant receptor agonist call,OR51G1 (Homo sapiens),inactive
same,odorant receptor agonist call,OR51G2 (Homo sapiens),inactive
same,odorant receptor agonist call,OR51I1 (Homo sapiens),inactive
CCC(C)CC(=O)O (centres undefined),odorant receptor agonist call,OR51E1 (Homo sapiens) [2],active
CCCCCCCCCCCCCCCC(=O)[O-].[H+],odorant receptor agonist call,OR51E1 (Homo sapiens) [2],inactive
CCCCCCC(C)=O,odorant receptor agonist call,OR51E1 (Homo sapiens) [2],inactive
same,odorant receptor agonist call,OR51E2 (Homo sapiens),inactive
CCCCCCCCO,odorant receptor agonist call,OR51E1 (Homo sapiens) [2],inactive
same,odorant receptor agonist call,OR51E2 (Homo sapiens),inactive
CCC(=O)C(=O)CC,odorant receptor agonist call,OR51E1 (Homo sapiens) [2],inactive
same,odorant receptor agonist call,OR51E2 (Homo sapiens),inactive
CCCCCCO,odorant receptor agonist call,OR51E1 (Homo sapiens) [2],inactive
same,odorant receptor agonist call,OR51E2 (Homo sapiens),inactive
CCCCCC(=O)CC,odorant receptor agonist call,OR51E1 (Homo sapiens) [2],inactive
same,odorant receptor agonist call,OR51E2 (Homo sapiens),inactive
CCCC(=O)C(C)=O,odorant receptor agonist call,OR51E1 (Homo sapiens) [2],inactive
same,odorant receptor agonist call,OR51E2 (Homo sapiens),inactive
CC(=O)Oc1ccccc1,odorant receptor agonist call,OR51E1 (Homo sapiens) [2],inactive
same,odorant receptor agonist call,OR51E2 (Homo sapiens),inactive
CCCCCCCO,odorant receptor agonist call,OR51E1 (Homo sapiens) [2],inactive
same,odorant receptor agonist call,OR51E2 (Homo sapiens),inactive
CCCCC(=O)CC,odorant receptor agonist call,OR51E1 (Homo sapiens) [2],inactive
same,odorant receptor agonist call,OR51E2 (Homo sapiens),inactive
CCCCCCCCCC(=O)[O-].[H+],odorant receptor agonist call,OR51E1 (Homo sapiens) [2],inactive
same,odorant receptor agonist call,OR51E2 (Homo sapiens),inactive
CCCCCC1=C(C)CCC1=O,odorant receptor agonist call,OR51E1 (Homo sapiens) [2],inactive
same,odorant receptor agonist call,OR51E2 (Homo sapiens),inactive
CCCCC(=O)O,odorant receptor agonist call,OR51E2 (Homo sapiens),inactive
CCOC(=O)C(C)C,odorant receptor agonist call,OR51E1 (Homo sapiens) [2],inactive
same,odorant receptor agonist call,OR51E2 (Homo sapiens),inactive
C=CCOC(=O)CCCCCC,odorant receptor agonist call,OR51E1 (Homo sapiens) [2],inactive
same,odorant receptor agonist call,OR51E2 (Homo sapiens),inactive
CC(C)=CCCC(C)CCO (centres undefined),odorant receptor agonist call,OR51E1 (Homo sapiens) [2],inactive
same,odorant receptor agonist call,OR51E2 (Homo sapiens),inactive
O=c1ccc2ccccc2o1,odorant receptor agonist call,OR51E1 (Homo sapiens) [2],inactive
same,odorant receptor agonist call,OR51E2 (Homo sapiens),inactive
CCCCCC=O,odorant receptor agonist call,OR51E1 (Homo sapiens) [2],inactive
same,odorant receptor agonist call,OR51E2 (Homo sapiens),inactive
CC(=O)C=CC1=C(C)CCCC1(C)C,odorant receptor agonist call,OR51E2 (Homo sapiens),inactive
CCCCCCCCCO,odorant receptor agonist call,OR51E1 (Homo sapiens) [2],inactive
same,odorant receptor agonist call,OR51E2 (Homo sapiens),inactive
O=C1Cc2ccccc2O1,odorant receptor agonist call,OR51E1 (Homo sapiens) [2],inactive
same,odorant receptor agonist call,OR51E2 (Homo sapiens),inactive
CCCCOC(=O)C(C)OC(=O)CCC (centres undefined),odorant receptor agonist call,OR51E1 (Homo sapiens) [2],active
same,odorant receptor agonist call,OR51E2 (Homo sapiens),inactive
CCCCCCCCS,odorant receptor agonist call,OR51E1 (Homo sapiens) [2],inactive
same,odorant receptor agonist call,OR51E2 (Homo sapiens),inactive
CCCCOC=O,odorant receptor agonist call,OR51E1 (Homo sapiens) [2],inactive
same,odorant receptor agonist call,OR51E2 (Homo sapiens),inactive
CCCCCOC(=O)CCCCC,odorant receptor agonist call,OR51E1 (Homo sapiens) [2],inactive
same,odorant receptor agonist call,OR51E2 (Homo sapiens),inactive
